# From PubChem BioAssay
# Activity calls are given as the source filed them.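 Rule for the calls, unless noted: active = NADPH fluorescence slope more negative than the mean of all samples by about 3 SD, 99.7% confidence; inactive = the rest.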
# Tests used:
# [1] = inhibitors of TNFa-induced NFkB p65 translocation, primary screen, imaging, HUVEC, MLSMR starter and 10KST1 sets (AID 438;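 active = inhibition above 20% together with a positive visual image hit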;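 note: compound added about 3h40 before a 20 min TNFalpha stimulation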;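 for inhibition: signal is the nuclear over cytoplasmic p65 intensity ratio per well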); details: HUVEC TNFa-induced p65 nuclear translocation; cell count: measured here: nuclei count (cytotoxicity indicator), at 2.08 µM; inhibition: at 2 µM, stronger effect = higher value, 0% TNFa-plus-vehicle, 100% no-TNFa wells
# [2] = reduction of polyQ htt aggregates in cells – imaging, exon1htt(103Q)mCFP cells, high-content imaging, primary screen (AID 483;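 active = visual image review flags a hit and inhibition of aggregation exceeds 20%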;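 note: compound exposure lasted 3 days before fixation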;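 for nuclei count: percent of the per-plate median nuclei count of sample wells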); details: exon1htt(103Q)mCFP cell line, aggregate imaging, at 2 µM; inhibition of aggregation: stronger effect = higher value; nuclei count: measured here: cell count, toxicity
# [3] = endothelial E-selectin expression blockers – imaging, HUVEC, immunofluorescence, MLSMR starter and 10KST1 sets, primary screen (AID 487;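 active = visually confirmed hit in the image check and inhibition above 20%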;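 for inhibition: signal is fraction of cell area covered by stained E-selectin grains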;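 for nuclei count: 100% = median nuclei count of all wells on the same plate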); details: HUVEC TNFalpha-induced E-selectin immunofluorescence imaging, at 2 µM; inhibition: stronger effect = higher value; nuclei count: measured here: cell number, toxicity
# [4] = molecular target: Voltage-gated potassium channel subunit beta-2 (Rattus norvegicus) (UniProt P62483); experiment: inhibitors of rat Kvbeta2 reductase activity – biochemical, NADPH fluorescence, primary screen (AID 622;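 active = fluorescence slope higher than the sample average by over 3 SD, cut at about -0.22 in these data, passing the limit was not always enough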;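 note: slope of raw intensity against log time taken from 70 to 1610 s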); details: recombinant KvBeta, 4-cyanobenzaldehyde reduction, at 10 µM, stronger effect = higher value
# [5] = molecular target: Voltage-gated potassium channel subunit beta-2 (Rattus norvegicus) (UniProt P62483); experiment: enhancers of rat Kvbeta2 NADPH turnover – biochemical, NADPH fluorescence, primary screen (AID 623); details: Recombinant KvBeta, NADPH fluorescence decrease slope, 10 min; at 10 µM; stronger effect = lower value;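 note: fluorescence intensity change per second fitted from 20 to 320 s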
# [6] = molecular target: Muscarinic acetylcholine receptor M4 (Homo sapiens) (UniProt P08173); experiment: M4-linked GIRK flux change, two-sided – cell-based, HEK293 M4/GIRK, thallium flux, BTC-AM, M4 allosteric agonist project, primary screen (AID 625;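 active = fluorescence slope after compound addition differing from the mean of all tested samples at 99.7% confidence, mostly higher but some lower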;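 note: thallium influx through GIRK channels coupled to M4 in HEK293 cells with BTC-AM dye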); details: at 10 µM, actives lie on both sides
# Method in brief: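 Material: HEK293 cells with M4 receptor and GIRK channels; Times: cells overnight at 37 °C, BTC-AM loading 1 h, reads 2 min total; Technique: kinetic BTC-AM fluorescence sampled at 1 Hz, 10 s pre-addition baseline; Read-out basis: slope over 15–24 s of trace normalized to starting intensity; Controls: carbachol positive, DMSO negative.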
# [7] = blockers of RIG-like receptor reporter activation – cell-based, Sendai virus stimulus, luciferase, 10K MLSCN set, TLR/RLR signaling modifier project, primary screen (AID 602276;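 active = inhibition at or above 50% at 10 µM; inactive = inhibition below 50%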;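 note: firefly luciferase from ISG56 promoter only with Renilla not read in this screen; 0% = Sendai virus plus DMSO and 100% = medium plus DMSO without virus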); details: HEK293 RL24 IRF3 luciferase reporter, at 10 µM, stronger effect = higher value
# [8] = TLR3 IRF3 reporter activation blockers – cell-based, poly I:C stimulus, luciferase, 10K MLSCN set, primary screen (AID 602277;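 active = inhibition of the reporter signal at or above 50%; inactive = inhibition below 50%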); details: HEK293-TLR3 RL24 IRF3 luciferase reporter, at 10 µM, stronger effect = higher value
# Voltage-gated potassium channel subunit beta-2 (Rattus norvegicus), sequence (P62483 whole entry, looked up): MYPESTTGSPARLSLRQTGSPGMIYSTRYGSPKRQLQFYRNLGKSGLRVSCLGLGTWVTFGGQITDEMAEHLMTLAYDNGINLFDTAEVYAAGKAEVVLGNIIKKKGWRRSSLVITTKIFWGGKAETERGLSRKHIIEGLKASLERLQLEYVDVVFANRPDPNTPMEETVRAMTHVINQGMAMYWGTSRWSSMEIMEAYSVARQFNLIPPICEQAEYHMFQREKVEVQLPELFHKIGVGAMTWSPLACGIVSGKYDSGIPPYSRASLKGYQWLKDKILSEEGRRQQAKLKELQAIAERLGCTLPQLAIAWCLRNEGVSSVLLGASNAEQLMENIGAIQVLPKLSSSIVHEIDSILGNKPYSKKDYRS
# Muscarinic acetylcholine receptor M4 (Homo sapiens), sequence (P08173 whole entry, looked up): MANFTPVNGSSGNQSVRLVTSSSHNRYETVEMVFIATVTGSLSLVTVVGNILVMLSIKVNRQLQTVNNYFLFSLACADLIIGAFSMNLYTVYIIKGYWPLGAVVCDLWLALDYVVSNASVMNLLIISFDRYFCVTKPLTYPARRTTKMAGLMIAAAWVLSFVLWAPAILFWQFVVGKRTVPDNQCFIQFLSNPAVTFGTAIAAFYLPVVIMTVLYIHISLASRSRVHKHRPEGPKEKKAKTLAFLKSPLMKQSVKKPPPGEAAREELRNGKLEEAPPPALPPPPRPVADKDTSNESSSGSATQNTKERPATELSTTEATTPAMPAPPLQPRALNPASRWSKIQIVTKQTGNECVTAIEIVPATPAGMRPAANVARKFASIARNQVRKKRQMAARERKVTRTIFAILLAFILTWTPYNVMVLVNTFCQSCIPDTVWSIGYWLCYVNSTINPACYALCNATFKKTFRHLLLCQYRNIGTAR
Structure (SMILES),cell count [1],inhibition [1],inhibition of aggregation [2],nuclei count [2] [%],inhibition [3],nuclei count [3] [%],fluorescence slope [4],NADPH fluorescence slope [5],fluorescence slope [6],inhibition [7],inhibition [8]
CC1N=C2c3ccccc3N=C(SCc3cc(=O)n4cc(Cl)ccc4n3)N2C1=O (stereo unspecified),346,7.6% (inactive),18.8% (inactive),102,32.4% (inactive),92.4,-0.478 (inactive),-0.0001 (inactive),0.00478 (inactive),13.1% (inactive),18.7% (inactive)
O=C(COC(=O)C1=COCCO1)Nc1ccccc1Oc1ccccc1,672,9.6% (inactive),31% (inactive),90.2,-33.5% (inactive),103,-0.541 (inactive),-2.5e-05 (inactive),0.00561 (inactive),1.11% (inactive),8.4% (inactive)
CC(=O)Oc1ccc(CCC(C)OC(C)=O)cc1 (stereo unspecified),634,-2.9% (inactive),-2.2% (inactive),100,-0.1% (inactive),84,-0.518 (inactive),-5.9e-05 (inactive),0.00491 (inactive),14.9% (inactive),12.9% (inactive)
Cc1cc2nc3c(nc2cc1C)C1(C(=O)O)CCC3(C)C1(C)C (stereo unspecified),376,-12.3% (inactive),-4.4% (inactive),95,-109% (inactive),101,-0.547 (inactive),-0.000111 (inactive),0.00318 (inactive),13.5% (inactive),15.6% (inactive)
CCC(=O)N1CCc2cc(Br)cc(S(=O)(=O)C3(C(=O)OC)CC3)c21,469,2.5% (inactive),-5.1% (inactive),98.8,3.4% (inactive),97.1,-0.554 (inactive),-3.7e-05 (inactive),0.00618 (inactive),17% (inactive),18% (inactive)
CCOC(=O)c1cc2sccc2n1CC(=O)Nc1ccc2c(c1)OCCO2,513,-14.9% (inactive),-25.9% (inactive),108,12.2% (inactive),117,-0.61 (inactive),4.2e-06 (inactive),0.00667 (inactive),-5.94% (inactive),-4.31% (inactive)
COc1cccc(OCC(O)CN2CCN(CCO)CC2)c1 (stereo unspecified),383,-1% (inactive),-24.6% (inactive),105,-46.4% (inactive),102,-0.475 (inactive),-0.000292 (inactive),0.00352 (inactive),8.25% (inactive),13.5% (inactive)
COC(=O)c1[nH]c2cc(OC)ccc2c1NC(=O)CCN1CCCCC1,290,10.8% (inactive),-12.7% (inactive),70.3,-82.1% (inactive),164,-0.55 (inactive),-5.4e-05 (inactive),0.0032 (inactive),-3.43% (inactive),3.78% (inactive)
O=C(c1cccs1)N1CCc2ccccc21,335,-3.8% (inactive),5% (inactive),104,-59.6% (inactive),111,-0.511 (inactive),-5e-05 (inactive),0.00554 (inactive),-42% (inactive),-100% (inactive)
COC(=O)c1cc(-c2c(C)nn(-c3ccccc3)c2C)n[nH]1,391,1.1% (inactive),-8.1% (inactive),111,8.5% (inactive),95.5,-0.447 (inactive),2.5e-05 (inactive),0.00494 (inactive),-13.2% (inactive),-66.7% (inactive)
COCC(=O)NC(c1ccccc1)c1ccccc1,336,9.4% (inactive),4.5% (inactive),100,-13.4% (inactive),122,-0.561 (inactive),-7e-05 (inactive),0.00683 (inactive),14.6% (inactive),19.5% (inactive)
CC(=O)NCCn1c(SCC(=O)NCC2CCCO2)nc2ccccc2c1=O (stereo unspecified),515,-8.5% (inactive),4.3% (inactive),110,21.7% (inactive),103,-0.471 (inactive),5.6e-05 (inactive),0.00516 (inactive),3.29% (inactive),12.9% (inactive)
CCCS(=O)(=O)N1CCC(C(=O)N2CCCC2)CC1,657,-9.9% (inactive),-6.5% (inactive),96.1,-70.4% (inactive),107,-0.611 (inactive),-8.1e-06 (inactive),0.00435 (inactive),18.9% (inactive),8.55% (inactive)
CCOC(=O)c1c(C)oc2ccc(OCC(N)=O)cc12,794,-12.1% (inactive),-6.7% (inactive),36.5,20.4% (inactive),93.5,-0.483 (inactive),-1.6e-05 (inactive),0.00617 (inactive),5.65% (inactive),6.54% (inactive)
Cc1nc2ccccn2c1C(=O)NCCCN1CCOCC1,521,-7.5% (inactive),3% (inactive),102,11.8% (inactive),102,-0.461 (inactive),0.000108 (inactive),0.0064 (inactive),4.89% (inactive),12.3% (inactive)
Cc1nc(SCC(=O)NCc2ccco2)c2c(C)c(C)sc2n1,709,-4% (inactive),15.2% (inactive),85.7,-4.2% (inactive),112,-0.558 (inactive),-3.9e-05 (inactive),0.00596 (inactive),17.4% (inactive),17.9% (inactive)
C=CCn1c(Cc2csc(N)n2)nnc1SCC(=O)OCC,313,-3.5% (inactive),18.2% (inactive),86.3,25.2% (inactive),77.4,-0.48 (inactive),-2.5e-05 (inactive),0.00546 (inactive),4.87% (inactive),10% (inactive)
Cc1sc2c(c1C)CN(C1CC(C)(C)NC(C)(C)C1)CN2C(=O)c1ccco1,307,10.6% (inactive),2% (inactive),91.5,-5% (inactive),105,-0.377 (inactive),-2.6e-05 (inactive),0.00444 (inactive),-1.32% (inactive),-7.67% (inactive)
N#Cc1c(N2C(=O)C3C4C=CC(C4)C3C2=O)sc2c1CCC2 (stereo unspecified),493,-24.7% (inactive),-12.7% (inactive),92.9,-17.4% (inactive),96.7,-0.417 (inactive),-5.2e-05 (inactive),0.00524 (inactive),14.5% (inactive),18.6% (inactive)
Cc1cc(=O)oc2cc(Oc3ncccn3)ccc12,476,2.4% (inactive),9% (inactive),93.1,-29.9% (inactive),111,-0.427 (inactive),-1.6e-05 (inactive),0.00578 (inactive),-6.46% (inactive),-5.6% (inactive)
Cc1ccc(-n2ncc3c(=O)n(CC(=O)NC4CCCCC4)cnc32)cc1C,281,-0.3% (inactive),4.3% (inactive),96.7,-3.3% (inactive),106,-0.575 (inactive),2.2e-05 (inactive),0.00615 (inactive),13.5% (inactive),15.1% (inactive)
Cc1cc(C)c(C)c(S(=O)(=O)Nc2ccc(O)cc2)c1C,187,-8.6% (inactive),37.3% (active),87.5,-7.7% (inactive),74.8,-0.539 (inactive),-1.7e-05 (inactive),0.00478 (inactive),10.8% (inactive),18.5% (inactive)
Cc1onc(-c2ccccc2)c1C(N)=O,506,-11.2% (inactive),-1.6% (inactive),98.5,-158% (inactive),159,-0.563 (inactive),-6.3e-05 (inactive),0.00641 (inactive),16% (inactive),16.2% (inactive)
Cn1c(=O)c2ccccc2n(Cc2ccccc2F)c1=O,254,-8.1% (inactive),8.7% (inactive),74.6,-51.8% (inactive),73.9,-0.451 (inactive),-7.1e-05 (inactive),0.00416 (inactive),1.3% (inactive),65.6% (active)
CC1CCN(C(=O)c2cc(-c3ccc(Cl)c(Cl)c3)on2)CC1,435,0.9% (inactive),4.2% (inactive),94,6.5% (inactive),91.7,-0.449 (inactive),-3.4e-05 (inactive),0.00453 (inactive),-41% (inactive),-89% (inactive)
O=C(COC(=O)c1ccc(Br)o1)Nc1ccc(S(=O)(=O)N2CCCC2)cc1,619,-3.6% (inactive),-10.1% (inactive),117,-150% (inactive),130,-0.208 (inactive),-2e-05 (inactive),0.00525 (inactive),12.4% (inactive),11.3% (inactive)
